According to the EternaBench riboswitch data:

Test system: MS2 coat protein
Assay: apparent Kd, MS2 coat protein; higher = weaker binding; RNA-MaP array; FMN 200 µM where present
Summary of the method: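 On Illumina sequencing-chip clusters, designs were transcribed by stalled E. coli RNA polymerase and titrated with SNAP-549-labelled MS2 coat protein (0.7 or 1.5 nM, doubling to 3 µM), without and then with constant ligand, in 100 mM Tris-HCl pH 7.5, 80 mM KCl, 4 mM MgCl2, BSA, DTT, yeast tRNA and Tween-20. Apparent Kd is the median of filtered per-cluster curve fits to green signal normalised to red-channel RNA signal and control-cluster median Fmax.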

[1] = designed as: OFF switch for flavin mononucleotide, no ligand
[2] = ligand present: flavin mononucleotide, designed as: OFF switch for flavin mononucleotide
[3] = designed as: ON switch for flavin mononucleotide, no ligand
[4] = ligand present: flavin mononucleotide, designed as: ON switch for flavin mononucleotide

| Sequence | apparent Kd [1] | apparent Kd [2] | apparent Kd [3] | apparent Kd [4] |
| --- | --- | --- | --- | --- |
| UCCAACCCUGUGAGGAUAUCGUCCAUUUUUUGUUCCGAGAAGGCACAUGAGGAUCACCCAUGUUUUUUAUUUUU | 28.1 nM | 93.7 nM | – | – |
| CUUUUUUUUGUGAGGAUAUACUGUUAUUAAAGUUAGUAGAAGGUACAUGAGGAUCACCCAUGUUAAUUACUCUA | 14.1 nM | 14.9 nM | – | – |
| UUGUUGUAUGUAGGAUAUGCAUAUUAUUAUUAUGCAGAAGGACAUGAGGAUCACCCAUGUGUAUUAUUAUUAUAUAUUAUAUAU | 25.5 nM | 44.1 nM | – | – |
| CGCGCUUUAGGAUAUGCGUGAUGUCGUCGGCGUUGUGGUUCACAUGAGGAUCACCCAUGUAGAAGGGAGGUGUG | 205 nM | 175 nM | – | – |
| AAUAUGUUGCAGAAGGUUAUAUUUUUUUCGUUCCUCAUGACAUGAGGAUCACCCAUGUAUUUGUUGAAGGAUAUGCAAUAUAUU | 19.9 nM | 17.6 nM | – | – |
| ACGUGUCGUGUAGGAUAUGACACAGGAAACUGGUCAGAAGGACAUGAGGAUCACCCAUGUAAAAUGUUCAAGAAUGACGUAUGC | 58.6 nM | 105 nM | – | – |
| UCCCUGUGAGGAUAUCUCUUUGAGUGCGGCGAAUUCAGGUGGGAGAAGGCACAUGAGGAUCACCCAUGUAUUGC | 40.2 nM | 73 nM | – | – |
| AGCUGGUGACAGCAUCCAUCAAAACAUGAGGAUCACCCAUGUAGAAGGCUGUACGGUUACCGUACAGAGGAUAUACAAUGAUGG | 7.61 nM | 9.36 nM | – | – |
| UGUCGGAGCAGAGGAUAUUACAUGAGGAUCACCCAUGUAAUAAGAUCAAGCUGGAAACAGCAAUGUAAGAAGGCUGCUCCGACA | 16.9 nM | 43.3 nM | – | – |
| AAUAACAGAGGAUAUACUAUUUUAUGUGUUUGUUAUUUUGAACAUGAGGAUCACCCAUGUAGAAGGCUGAAUAA | 25 nM | 27.2 nM | – | – |
| UUAAUUAAUUAAUUCCAGUUUACAUGAGGAUCACCCAUGUAUAAGGAUAUGCAGUGGAAUACACUGCAGAAGGUAUACAUCUGG | 18.4 nM | 35.8 nM | – | – |
| UGCUACUAGGGAGGAUAUGGGAAGAUACAUGAGGAUCACCCAUGUUUAAGAAUGCCGAGAGGCAACUAGAAGGCCCUAGUACCU | – | – | 401 nM | 22.1 nM |
| GUCAAGUGAGGAUAUGAUUGUACAACAGACUAACAUCUACAUCAGAAGGCACAUGAGGAUCACCCAUGUUUGUC | 17.7 nM | 15.8 nM | – | – |
| GUCGUGUGAGGAUAUGAUUUUUCGGCGGGAUUGCGACUGCUUCAGAAGGCACAUGAGGAUCACCCAUGUAUGUC | 10.7 nM | 25.5 nM | – | – |
| GUCGUGCGGCUUUGCUGUACGAGUACAUGAGGAUCACCCAUGUAGGAUAUGGUUCGUUUUGCGUGCCAGAAGGGCGUGCGUUGU | 25.5 nM | 24.8 nM | – | – |
| AUCAUGCUCAAGAAGGACAUGAGGAUCACCCAUGUAGGAUAUUGGGCGGUCACUUCUAGCUUGUGUGUAUCUGAAUACUCCAGG | – | – | 20.4 nM | – |
| CAGUACUGAGGAUAUACAUGAGGAUCACCCAUGUGUUCCAGCUAGGAAACUAGCAAGAGUAGAAGGCAGUACUG | 23.7 nM | 459 nM | – | – |
| GCUGCAUAGGCAGGAUAUGCAAUAAUUUGAAUAAAAUAUAACAAAUUAACAUGAGGAUCACCCAUGUAGAAGGGCCUGUGCAGU | 17.5 nM | 19.4 nM | – | – |
| AACAGUACAGGAUAUACAUGAGGAUCACCCAUGUGAGAAUUAAGUGGAAAACCACAAAGUAGAAGGGUACUGGA | 29.8 nM | 269 nM | – | – |
| AUCAGCUGGUCAGGAUAUACAUCACUGCUUCGGCAGUGUAUUAAGAUCACAUGAGGAUCACCCAUGUAGAAGGGACCAGCUGAU | 30.3 nM | 341 nM | – | – |
| UUUUAGGAAGGAUAUACAUUUUUUUUAUUAUCCUCAUUAUUACAUGAGGAUCACCCAUGUAGAAGGUCCAUUUU | 172 nM | 137 nM | – | – |
| AUUAAUUAAUUAAUACAUGAGGAUCACCCAUGUAAUAAGAUCAAGGAUAUCAGCUCGAAUAGAGCUGAGAAGGUGAUCACAUGU | – | – | 555 nM | 226 nM |
| AUUGAUGUUGAGGAUAUGCUUAUAUUUAUACUUGCAGAAGGCGAUACAUGAGGAUCACCCAUGUUCAUGGAAGU | 31.3 nM | 33.8 nM | – | – |
| AUGGUCAUGUUAGGAUAUGACGCGCUGUACGCAUCAGAAGGAACAUGAGGAUCACCCAUGUAUAGAGUAAUGUCGCUUACUCUC | 47.9 nM | 187 nM | – | – |

| Sequence | apparent Kd [1] | apparent Kd [2] | apparent Kd [3] | apparent Kd [4] |
| --- | --- | --- | --- | --- |
| AAAACGGCACGUCCCGUGCCAACUACAGAAGGCCAACAUGAGGAUCACCCAUGUACAAACUAGAUGGAGGAUAUGUAGGUUCUA | – | – | 6.19 nM | 4.24 nM |
| GCAUCUCUAUUAGAACCGAUACGAACAUGAGGAUCACCCAUGUAGGAUAUGCUAAAAGUUGUGUUGCAGAAGGACAUUUAAUGC | 9.49 nM | 8.64 nM | – | – |
| AAUUUAAGAUGAGGAUAUUGACAUGAGGAUCACCCAUGUAUUUGGGAAUGUUUACUGAAUUCUUACAAGAAGGUAUACGAACUU | 185 nM | 138 nM | – | – |
| UGGUACAUCAUAGGAUAUCGUGUGUAAACAUGAGGAUCACCCAUGUCAUCCGAGAGUAUGUCGACCGAGAAGGGUGAUGUACCU | – | – | 45.4 nM | 72.7 nM |
| GCCUCAGAAUUAAUUGUGAGAAGCAGAAGGCUAUAUCUUAUGUUAGACAUGAGGAUCACCCAUGUAGAGGAUAUGCUGUUACAG | 7.84 nM | 12 nM | – | – |
| CAGUACUGAGGAUAUACAUGAGGAUCACCCAUGUGUUCCUUGUAGGAUAUGCGCAAAAGUAGAAGGCAGAAGGACAUGUGCCUA | 7.48 nM | 6.45 nM | – | – |
| GUGGUCAGACAUGAGGAUCACCCAUGUGGAAUAAAUAACACACAGGAUAUCUAAUAUAAAAUAUAAGAGAAGGGUGGAUUGGUG | – | – | 273 nM | 182 nM |
| UAGGAGUCAGGAUAUGCGAGAGAUUGAAGUAUGGGAUGUGAGCAGAAGGGACAUGAGGAUCACCCAUGUAUGGA | 167 nM | 150 nM | – | – |
| CACACGAAAGUCGAACGAUGAUCCAGAAGGAGUAUAACAUGACAUGAGGAUCACCCAUGUGCCAACUAGGAUAUGGAUCAUGGG | 86.3 nM | 15.1 nM | – | – |
| GUAGCUAUCGGAGGAUAUUCAUAGCCGAAAGGCACAUGAGGAUCACCCAUGUGCGGAAACGCUUGGGAGAAGGCCGAUAGCUAC | – | – | 25 nM | 15.1 nM |
| UGGUACAUGGGAGGAUAUCAUGUACUUACAUGAGGAUCACCCAUGUCGAUGGAGACAUCGGAGAUUGAGAAGGCCCAUGUACCU | – | – | 1220 nM | 42.2 nM |
| GGAUAGGACAGAGGAUAUACGUGCUAGAGAUACCAGCAAAAUUUCCUCACAUGAGGAUCACCCAUGUAGAAGGCUGUCCUAUCG | 31.9 nM | 558 nM | – | – |
| UAGUCGGUAGAUAAUAAUGAAUACAUGAGGAUCACCCAUGUAUAGGAUAUCGUCAGGAAUACUGACGAGAAGGAUACAUCCGAC | 16.1 nM | 18.4 nM | – | – |
| UCGACCGGCGCCGGUCGAACAUGAGGAUCACCCAUGUACUCCAGAAGGCCGCCCAAGAACGGAGUGGAGGAUAUGGAGGUUCUC | – | – | 77.1 nM | 22.3 nM |
| UUGCGGGAUUGAGGAUAUUGAGUACAUAUGUUUAACAUGAGGAUCACCCAUGUGGGUUGCGGUAUCGAGAAGGUAACUUACUAC | – | – | 95.8 nM | 104 nM |
| GUAGCUAGUAAAGGAUAUUAGUGUGUGUAAUAUUGAGAAGGUUACAUGAGGAUCACCCAUGUGAUCAAUCACUGUUAAGGUUGC | 6.29 nM | 6.33 nM | – | – |
| GUUUGACAUGAGGAUCACCCAUGUAAGGAUAUACGAGUAGCUGCUAGGUAGUUAGUAUGUAGAAGGUGCGUGUU | 65.7 nM | 62.6 nM | – | – |
| CCCUCACAUGAGGAUCACCCAUGUCCUAGCAGGUCAGGAUAUAGCCCGCAUCCGCUGCGGCUAGAAGGGACAGCUG | – | – | 244 nM | 105 nM |
| CAAUUCUGAGGAUAUCGAUUUUUGUACAUGAGGAUCACCCAUGUCCUUUUUAUUUAAUCCCGAGAAGGCAGUGUAU | 23.3 nM | 26.1 nM | – | – |
| GCCUUACUGGUCAGGAUAUACAUUUGUUACUCUUUGUAGAAGGGACAUGAGGAUCACCCAUGUACAUUACAUUC | 20.8 nM | 27.2 nM | – | – |
| AUACCACGAGGAUAUCGUCUAUUCCACAUGAGGAUCACCCAUGUUAUCCAUGUUUCGUUUCGAGAAGGCGUGUUUU | 59.3 nM | 41.5 nM | – | – |
| CAUUAUGUUGAGGAUAUGCACCGGCUCACUGACGCAGAAGGCGACACAUGAGGAUCACCCAUGUCAGUUCGCGA | 15.5 nM | 15.8 nM | – | – |
| GUAAAUCAUGUAGGAUAUGCAUGGCGAAGCUACGCAGAAGGACAUGAGGAUCACCCAUGUUAUAGCUACCAAGUUAGGUGGCAA | 110 nM | 260 nM | – | – |
| GGUGUCAUCGAGAAGGCCUCAACAUGAGGAUCACCCAUGUUGUAAUAUGGGAGGAUAUCGAUGAUACAGCUACGUUUCGUAGCA | – | – | 18.5 nM | 6.1 nM |
